Laboratory results: ChEMBL document CHEMBL1124802 (J Med Chem, 1990)

How the values were obtained:
[1] = target: D(1A) dopamine receptor (Rattus norvegicus, UniProt P18901); test: Displacement of [3H]- #NAME? from binding Dopamine receptor D1 in rat striatum
Procedure, shortened: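 Rat striatal membranes, homogenised and washed twice by centrifugation in ice-cold 50 mM HEPES with 4 mM MgCl2, pH 7.4, at about 2 mg wet weight/mL. Competition with the tritiated selective D1 antagonist in 1.0 mL of the same buffer, 37 °C for 15 min. Nonspecific binding defined with 1 µM of the unlabelled antagonist. Filtration and scintillation counting; protein measured by Lowry.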

[2] = Stimulation of Adenylate cyclase from rat striatal membranes; type: cell membranes, Membrane
Procedure, shortened: (§1)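 Rat striatum homogenised in HEPES/EGTA buffer. […] Stopped with SDS, then ZnSO4/Ba(OH)2 precipitation. [32P]cAMP isolated by HPLC with UV-tracked internal standard and counted; percent stimulation calculated from peak areas and radioactivity.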

[3] = Percentage maximum stimulation adenylate cyclase was measured versus DA; procedure, shortened: as §1
[4] = target: D(2) dopamine receptor (Rattus norvegicus, UniProt P61169); test: Displacement of [3H]- -spiperone from Dopamine receptor D2 in rat striatum
D(2) dopamine receptor, sequence (P61169 whole entry): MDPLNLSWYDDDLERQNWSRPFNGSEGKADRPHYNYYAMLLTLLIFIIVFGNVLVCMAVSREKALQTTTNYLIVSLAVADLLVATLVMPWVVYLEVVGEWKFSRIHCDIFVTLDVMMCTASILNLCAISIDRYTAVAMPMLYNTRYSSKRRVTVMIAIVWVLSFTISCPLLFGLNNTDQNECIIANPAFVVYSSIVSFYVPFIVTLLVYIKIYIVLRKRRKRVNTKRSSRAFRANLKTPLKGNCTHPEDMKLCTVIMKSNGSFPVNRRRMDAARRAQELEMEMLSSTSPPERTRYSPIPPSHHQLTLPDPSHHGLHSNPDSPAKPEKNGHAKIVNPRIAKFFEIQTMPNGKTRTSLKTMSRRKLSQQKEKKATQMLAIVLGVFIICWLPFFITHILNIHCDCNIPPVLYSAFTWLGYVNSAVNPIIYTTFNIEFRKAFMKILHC
Procedure, shortened: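 Same rat striatal membrane preparation and buffer (50 mM HEPES, 4 mM MgCl2, pH 7.4). Competition with [3H]spiperone in 1.0 mL at 37 °C for 15 min. Nonspecific binding defined with 1 µM chlorpromazine. Bound ligand collected by glass-fibre filtration and counted by scintillation; protein measured by Lowry.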

D(1A) dopamine receptor, sequence (P18901 whole entry): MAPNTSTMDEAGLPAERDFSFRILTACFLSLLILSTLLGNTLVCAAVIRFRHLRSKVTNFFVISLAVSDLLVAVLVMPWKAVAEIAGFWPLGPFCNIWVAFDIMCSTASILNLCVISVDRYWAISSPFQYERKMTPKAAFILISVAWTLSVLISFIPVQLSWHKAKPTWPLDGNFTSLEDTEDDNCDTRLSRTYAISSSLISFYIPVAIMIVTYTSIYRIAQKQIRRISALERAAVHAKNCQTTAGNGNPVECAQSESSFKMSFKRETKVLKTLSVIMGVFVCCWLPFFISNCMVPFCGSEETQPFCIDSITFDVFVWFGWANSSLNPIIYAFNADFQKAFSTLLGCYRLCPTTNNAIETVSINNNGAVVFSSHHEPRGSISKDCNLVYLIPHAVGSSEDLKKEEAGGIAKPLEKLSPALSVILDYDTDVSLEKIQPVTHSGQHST

Row | SMILES | IC50 [1] [µM] | EC50 [2] [µM] | Max stimulation [3] | IC50 [4] [µM]
1 | Oc1ccc([C@@H]2CNCc3sccc32)cc1O | 0.12 | 0.7 | 120 | 0.285
2 | CN1Cc2ccccc2[C@@H]2c3cc(O)c(O)cc3CC[C@H]21 | 0.091 | 1 | 63 | 0.136
3 | CCCN1Cc2ccccc2[C@@H]2c3cc(O)c(O)cc3CC[C@H]21 | 0.651 | > 0.01 | 32 | 0.053
4 | Oc1cc2c(cc1O)[C@H]1CCCN[C@@H]1CC2 | > 5 | > 0.01 | 33 | 0.068
5 | Oc1cc2c(cc1O)CC(NCc1ccccc1)CC2 (configuration not stated) | > 5 |  | 25 | 0.29
6 | Oc1cc2c(cc1O)[C@@H](c1ccccc1)CNCC2 [(R)-SKF-38393] |  | 0.1 | 50 | 
7 | NCCc1ccc(O)c(O)c1 [DOPAMINE] |  | 5 | 100 | 
8 | Oc1cc2c(cc1O)[C@H]1c3ccccc3CN[C@@H]1CC2 [DIHYDREXIDINE] |  | 0.07 | 120 | 
9 | Oc1cc2c(cc1O)[C@@H]1c3ccccc3CN[C@@H]1CC2 |  |  | 17 | 
10 | CN1CCc2cc(Cl)c(O)cc2[C@@H](c2ccccc2)C1 |  |  | 0 | 
